ChEMBL document CHEMBL1136761 (J Med Chem, 2003)

Tests used:
[1] = target: T1, Sodium-dependent dopamine transporter (Rattus norvegicus, UniProt P23977); experiment: Affinity at rat dopamine transporter using [125I]RTI-55 displacement.
Outline: (§1)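 Binding was measured by competition against [125I]RTI-55 at DAT and SERT, and affinities were reported as Ki values. The selectivity ratio is SERT Ki divided by DAT Ki. Other conditions follow a cited earlier method.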

[2] = Ratio between the inhibition of norepinephrine and dopamine uptake.
[3] = target: Norepinephrine transporter (Rattus norvegicus, UniProt Q9WTR4); experiment: Inhibition of [3H]norepinephrine uptake at the rat norepinephrine transporter.
[4] = target: T2, Sodium-dependent serotonin transporter (Rattus norvegicus, UniProt P31652); experiment: Inhibition of [3H]5-HT uptake at the rat serotonin transporter.
[5] = target: Monoamine transporters; serotonin & dopamine (Rattus norvegicus) (UniProt P31652+P23977); experiment: Ratio between affinities at the rat dopamine and serotonin transporters.; assay type: protein assay; outline: as §1
[6] = target: T1, Sodium-dependent dopamine transporter; experiment: Inhibition of [3H]dopamine uptake via rat dopamine transporter.
[7] = target: T2, Sodium-dependent serotonin transporter; experiment: Affinity at rat serotonin transporter using [125I]RTI-55 displacement.; outline: as §1
[8] = Ratio between the inhibition of serotonin and dopamine uptake.

T2 sequence (P31652 whole entry): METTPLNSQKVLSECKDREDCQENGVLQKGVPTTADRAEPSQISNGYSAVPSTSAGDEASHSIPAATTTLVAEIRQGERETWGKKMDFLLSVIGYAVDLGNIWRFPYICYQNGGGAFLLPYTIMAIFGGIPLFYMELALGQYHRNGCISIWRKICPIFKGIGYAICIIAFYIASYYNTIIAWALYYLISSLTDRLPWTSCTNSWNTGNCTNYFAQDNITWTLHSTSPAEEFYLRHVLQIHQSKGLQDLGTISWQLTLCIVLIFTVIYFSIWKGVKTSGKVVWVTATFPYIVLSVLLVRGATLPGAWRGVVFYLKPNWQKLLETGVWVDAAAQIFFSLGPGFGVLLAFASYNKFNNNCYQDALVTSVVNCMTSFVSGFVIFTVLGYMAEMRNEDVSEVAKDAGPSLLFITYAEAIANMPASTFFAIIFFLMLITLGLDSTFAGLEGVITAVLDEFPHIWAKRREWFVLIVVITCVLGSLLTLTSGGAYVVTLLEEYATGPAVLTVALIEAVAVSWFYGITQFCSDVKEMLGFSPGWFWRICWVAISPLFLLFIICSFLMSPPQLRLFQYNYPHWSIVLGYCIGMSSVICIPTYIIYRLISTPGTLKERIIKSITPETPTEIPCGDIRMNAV
Norepinephrine transporter, sequence (Q9WTR4 whole entry): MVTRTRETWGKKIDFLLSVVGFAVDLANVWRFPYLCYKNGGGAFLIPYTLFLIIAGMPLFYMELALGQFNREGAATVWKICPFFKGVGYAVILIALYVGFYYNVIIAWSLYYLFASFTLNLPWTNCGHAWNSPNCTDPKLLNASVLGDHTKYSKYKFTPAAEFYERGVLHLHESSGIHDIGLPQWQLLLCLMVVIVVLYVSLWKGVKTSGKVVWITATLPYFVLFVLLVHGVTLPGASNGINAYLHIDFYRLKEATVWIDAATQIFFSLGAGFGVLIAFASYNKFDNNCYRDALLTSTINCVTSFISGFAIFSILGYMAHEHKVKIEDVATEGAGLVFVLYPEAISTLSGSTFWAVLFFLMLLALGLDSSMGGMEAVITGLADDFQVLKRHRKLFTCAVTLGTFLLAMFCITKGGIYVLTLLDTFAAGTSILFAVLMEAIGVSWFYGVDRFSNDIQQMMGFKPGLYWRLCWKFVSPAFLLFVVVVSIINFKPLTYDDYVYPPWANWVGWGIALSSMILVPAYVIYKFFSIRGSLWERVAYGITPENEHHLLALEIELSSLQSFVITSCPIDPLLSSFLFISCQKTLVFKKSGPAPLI
Monoamine transporters; serotonin & dopamine (Rattus norvegicus), sequence (P23977 whole entry, looked up): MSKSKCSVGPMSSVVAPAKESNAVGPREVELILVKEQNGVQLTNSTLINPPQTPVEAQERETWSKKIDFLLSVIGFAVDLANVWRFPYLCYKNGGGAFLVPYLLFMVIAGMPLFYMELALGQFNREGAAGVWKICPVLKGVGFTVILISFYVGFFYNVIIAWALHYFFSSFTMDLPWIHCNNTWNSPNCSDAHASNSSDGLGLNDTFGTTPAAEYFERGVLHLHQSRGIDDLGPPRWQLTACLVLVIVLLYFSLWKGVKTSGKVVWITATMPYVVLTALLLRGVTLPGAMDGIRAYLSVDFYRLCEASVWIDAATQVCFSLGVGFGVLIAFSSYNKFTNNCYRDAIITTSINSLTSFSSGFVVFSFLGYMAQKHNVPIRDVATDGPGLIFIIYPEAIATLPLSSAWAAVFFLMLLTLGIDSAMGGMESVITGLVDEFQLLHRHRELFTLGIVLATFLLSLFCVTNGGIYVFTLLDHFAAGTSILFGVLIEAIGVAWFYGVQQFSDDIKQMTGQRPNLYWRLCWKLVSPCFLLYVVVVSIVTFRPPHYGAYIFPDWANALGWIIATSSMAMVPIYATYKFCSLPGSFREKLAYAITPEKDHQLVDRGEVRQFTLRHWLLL
Monoamine transporters; serotonin & dopamine (Rattus norvegicus), sequence (P31652 whole entry, looked up): as the sequence (P31652 whole entry) above
T1 sequence (P23977 whole entry): as the sequence (P23977 whole entry, looked up) above

Structure (SMILES)	Ki [1] [nM]	Ratio [2]	Ki [3] [nM]	Ki [4] [nM]	Ratio [5]	Ki [6] [nM]	Ki [7] [nM]	Ratio [8]
Ic1ccc(CN2CCC(CCOC(c3ccccc3)c3ccccc3)CC2)cc1	7.2	93	479	2570	63	5.1	457	500
Fc1ccc(CN2CCC(CCOC(c3ccc(F)cc3)c3ccc(F)cc3)CC2)cc1	2.3		639	601	107	3.8	245	
Fc1ccc(C(OCCC2CCN(Cc3ccc(Cl)cc3)CC2)c2ccc(F)cc2)cc1	1.2				198		238	
Fc1ccc(CN2CCC(CCOC(c3ccccc3)c3ccccc3)CC2)cc1	5.1				177		902	
Fc1ccc(C(OCCC2CCN(Cc3cccc4ccccc34)CC2)c2ccc(F)cc2)cc1	16				23		370	
Fc1ccc(C(OCCC2CCN(Cc3ccc(C(F)(F)F)cc3)CC2)c2ccc(F)cc2)cc1	1.1				402		442	
Cc1ccc(CN2CCC(CCOC(c3ccc(F)cc3)c3ccc(F)cc3)CC2)cc1	5.7				42		239	
Fc1ccc(C(OCCC2CCN(Cc3ccccc3)CC2)c2ccc(F)cc2)cc1	9.9				17		171	
O=[N+]([O-])c1ccc(CN2CCC(CCOC(c3ccccc3)c3ccccc3)CC2)cc1	2.5		208	3580	859	2.7	2150	
COc1cccc(CN2CCC(CCOC(c3ccc(F)cc3)c3ccc(F)cc3)CC2)c1	13.3				12		161	
N#Cc1ccc(CN2CCC(CCOC(c3ccccc3)c3ccccc3)CC2)cc1	5.7				390		2230	
O=[N+]([O-])c1ccc(CN2CCC(CCOC(c3ccc(F)cc3)c3ccc(F)cc3)CC2)cc1	1.2		231	1560	323	6.9	387	
N#Cc1ccc(CN2CCC(CCOC(c3ccc(F)cc3)c3ccc(F)cc3)CC2)cc1	1.2				505		606	
Fc1ccc(C(OCCC2CCN(Cc3ccc(Br)cc3)CC2)c2ccc(F)cc2)cc1	1.1				181		199	
COc1ccc(CN2CCC(CCOC(c3ccc(F)cc3)c3ccc(F)cc3)CC2)cc1	7.9				34		266	
Clc1ccc(CN2CCC(CCOC(c3ccccc3)c3ccccc3)CC2)cc1	3.8				140		531	
Fc1ccc(C(OCCC2CCN(Cc3ccc4ccccc4c3)CC2)c2ccc(F)cc2)cc1	0.7		93	227		7.2	88	
Brc1ccc(CN2CCC(CCOC(c3ccccc3)c3ccccc3)CC2)cc1	6.4		534	1320	154	5.3	988	
Fc1ccc(C(OCCC2CCN(Cc3ccc(I)cc3)CC2)c2ccc(F)cc2)cc1	2.1		546	1020	98	13.6	205	
FC(F)(F)c1ccc(CN2CCC(CCOC(c3ccccc3)c3ccccc3)CC2)cc1	3.5				648		2270	
COc1ccccc1CN1CCC(CCOC(c2ccc(F)cc2)c2ccc(F)cc2)CC1	63				4		248	
